Assays:
[1] = molecular target: T1, Vasopressin V1a/V1b receptor (Rattus norvegicus, UniProt P30560+P48974); test: (§1) Inhibition of radioligand [3H]AVP binding to the vasopressin V1 receptor in rat liver tissue
Summary of the method: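 Crude membranes from male rat liver (V1 sites) competed with 1 nM [3H]AVP (80–90 Ci/mmol). Equilibrium 30 min, 30 °C, buffer 100 mM Tris-HCl, 5 mM MgCl2, 0.1% BSA, 50 μM PMSF, 50 μg/mL bacitracin, pH 8.0. 10 μM unlabeled AVP for nonspecific binding. Filtration through glass-fiber filters. IC50 from linear regression over seven concentrations.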

[2] = molecular target: T1, Vasopressin V1a/V1b receptor; test: ChEBML_211079; from the text: as §1
Vasopressin V2 receptor = Vasopressin V2 receptor (Rattus norvegicus, UniProt Q00788); test: Inhibition of radioligand [3H]-AVP binding to the vasopressin V2 receptor in rat kidney tissue
Vasopressin V2 receptor, sequence (Q00788 whole entry): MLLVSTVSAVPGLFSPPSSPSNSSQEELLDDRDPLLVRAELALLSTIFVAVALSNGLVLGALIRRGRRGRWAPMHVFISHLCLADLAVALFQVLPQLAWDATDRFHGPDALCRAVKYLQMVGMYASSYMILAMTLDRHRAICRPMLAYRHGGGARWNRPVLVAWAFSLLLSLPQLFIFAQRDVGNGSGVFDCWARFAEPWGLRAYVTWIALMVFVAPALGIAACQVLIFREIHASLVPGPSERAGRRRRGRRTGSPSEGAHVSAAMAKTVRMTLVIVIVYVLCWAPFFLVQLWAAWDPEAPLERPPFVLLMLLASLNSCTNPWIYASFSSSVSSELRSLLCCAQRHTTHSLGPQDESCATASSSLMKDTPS
Summary of the method: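 [3H]AVP (80–90 Ci/mmol) at 2 nM competed on crude membranes from male rat kidney medulla (V2 sites). Equilibrium 30 min at 30 °C in 100 mM Tris-HCl, 5 mM MgCl2, 0.1% BSA, 50 μM PMSF, 50 μg/mL bacitracin, pH 8.0. Nonspecific binding with 10 μM unlabeled AVP. Glass-fiber filtration. IC50 by linear regression of % inhibition vs log concentration, seven concentrations.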

Oxytocin receptor [3] = molecular target: T2, Oxytocin receptor (Rattus norvegicus, UniProt P70536); test: Inhibition of radioligand [3H]oxytocin binding at the oxytocin (OT) receptor in rat uterine tissue
T2 sequence (P70536 whole entry): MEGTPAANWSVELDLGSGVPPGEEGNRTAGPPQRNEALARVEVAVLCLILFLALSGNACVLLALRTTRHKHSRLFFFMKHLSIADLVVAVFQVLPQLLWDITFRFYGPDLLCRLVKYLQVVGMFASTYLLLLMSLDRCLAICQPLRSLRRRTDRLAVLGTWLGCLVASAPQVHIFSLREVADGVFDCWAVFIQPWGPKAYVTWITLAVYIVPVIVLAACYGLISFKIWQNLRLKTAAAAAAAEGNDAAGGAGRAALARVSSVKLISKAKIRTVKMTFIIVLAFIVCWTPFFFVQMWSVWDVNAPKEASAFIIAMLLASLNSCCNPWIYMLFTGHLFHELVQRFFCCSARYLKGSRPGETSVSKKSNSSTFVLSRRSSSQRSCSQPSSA
Summary of the method: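 Uteri taken from rats given diethylstilbestrol dipropionate (0.3 mg/kg ip, 18–24 h before), crude membranes. 1 nM [3H]OT (30–60 Ci/mmol), equilibrium 60 min at 22 °C in 50 mM Tris-HCl, 5 mM MgCl2, 0.1% BSA, pH 7.4. Nonspecific binding with 1 mM unlabeled OT. Filtered on glass fiber. Initial single-concentration screen, then IC50 from seven concentrations by linear regression.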

Oxytocin receptor [4] = molecular target: T2, Oxytocin receptor; test: ChEBML_145031
From the text: Tested against rat uterine OT receptor

T1 sequence (P30560 whole entry): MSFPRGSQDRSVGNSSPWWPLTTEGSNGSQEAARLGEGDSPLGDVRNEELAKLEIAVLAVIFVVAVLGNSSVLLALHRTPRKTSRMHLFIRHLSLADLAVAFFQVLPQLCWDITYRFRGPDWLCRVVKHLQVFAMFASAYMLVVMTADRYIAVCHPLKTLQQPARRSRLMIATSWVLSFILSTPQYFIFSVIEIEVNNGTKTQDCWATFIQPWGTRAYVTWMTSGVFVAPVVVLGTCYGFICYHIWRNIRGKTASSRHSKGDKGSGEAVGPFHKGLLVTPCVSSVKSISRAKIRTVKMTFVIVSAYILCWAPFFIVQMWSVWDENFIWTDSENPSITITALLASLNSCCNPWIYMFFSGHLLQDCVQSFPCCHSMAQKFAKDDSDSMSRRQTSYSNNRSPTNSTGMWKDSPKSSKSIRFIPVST
T1 sequence (P48974 whole entry): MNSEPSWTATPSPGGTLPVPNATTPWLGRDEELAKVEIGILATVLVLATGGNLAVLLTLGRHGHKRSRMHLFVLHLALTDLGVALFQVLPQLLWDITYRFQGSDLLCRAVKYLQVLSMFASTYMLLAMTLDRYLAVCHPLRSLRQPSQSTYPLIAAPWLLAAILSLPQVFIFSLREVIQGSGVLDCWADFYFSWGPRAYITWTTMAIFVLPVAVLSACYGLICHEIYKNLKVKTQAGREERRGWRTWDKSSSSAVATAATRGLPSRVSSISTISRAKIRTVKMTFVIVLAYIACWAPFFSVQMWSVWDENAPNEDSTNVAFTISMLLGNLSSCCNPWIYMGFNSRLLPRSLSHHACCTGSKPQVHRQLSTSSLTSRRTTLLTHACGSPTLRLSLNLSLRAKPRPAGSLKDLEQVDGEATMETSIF

IC50 [1]: 0.42 µM | IC50 [2]: 0.42 µM | IC50 (Vasopressin V2 receptor): 1.5 µM | IC50 (Oxytocin receptor [3]): 0.013 µM | IC50 (Oxytocin receptor [4]): 0.013 µM
SMILES: CC1(C)[C@@H]2CC[C@@]1(CS(=O)(=O)N1CCC3(CCc4ccccc43)CC1)[C@@H](n1c(O)c(Cc3cnc[nH]3)[nH]c1=O)C2 [3-[7,7-dimethyl-1-spiro[2,3-dihydro-1H-indene-1,4'-(hexahydropyridine)]-1-ylsulfonylmethyl-(1S,2S,4R)-bicyclo[2.2.1]hept-2-yl]-5-(1H-4-imidazolylmethyl)tetrahydro-1H-2,4-imidazoledione]
